Measurements published in ChEMBL document CHEMBL1147862, “Studies on synthesis and pharmacological activities of 3,6-disubstituted-1,2,4-triazolo[3,4-b]-1,3,4-thiadiazoles and their dihydro analogues” (2007).

Experiments:
Format in all cases: functional
Pseudomonas aeruginosa [1] = experiment: Antibacterial activity against Pseudomonas aeruginosa at 10 ug/ml by agar plate diffusion technique; settings: read-out: IZ
Escherichia coli [2] = experiment: Antibacterial activity against Escherichia coli at 10 ug/ml by agar plate diffusion technique; settings: read-out: IZ
Pseudomonas aeruginosa [3] = experiment: Antibacterial activity against Pseudomonas aeruginosa at 20 ug/ml by agar plate diffusion technique; settings: read-out: IZ
Pseudomonas aeruginosa [4] = experiment: Antibacterial activity against Pseudomonas aeruginosa at 30 ug/ml by agar plate diffusion technique; settings: read-out: IZ
Aspergillus niger [5] = experiment: Antifungal activity against Aspergillus niger at 20 ug/ml by paper disc method; settings: read-out: IZ
Escherichia coli [6] = experiment: Antibacterial activity against Escherichia coli at 30 ug/ml by agar plate diffusion technique; settings: read-out: IZ
Staphylococcus aureus [7] = experiment: Antibacterial activity against Staphylococcus aureus at 20 ug/ml by agar plate diffusion technique; settings: read-out: IZ
Rattus norvegicus [8] = experiment: Antiinflammatory activity in Wistar Albino rat assessed as inhibition of carrageenan-induced paw oedema at 20 mg/kg after 3 hrs relative to control
In short: (§1)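 Wistar albino rats, 150–200 g, six per group, dosed orally with a 20 mg/kg suspension; control gets 0.1 ml 1% gum acacia. After 30 min, 0.1 ml 1% carrageenan in saline is injected subplantar into the right hind paw. Paw volume is read by plethysmograph at 0–4 h. Inhibition = 100(1 − Vtest/Vcontrol) on mean volume increase.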

Candida albicans [9] = experiment: Antifungal activity against Candida albicans at 20 ug/ml by paper disc method; settings: read-out: IZ
Aspergillus niger [10] = experiment: Antifungal activity against Aspergillus niger at 30 ug/ml by paper disc method; settings: read-out: IZ
Escherichia coli [11] = experiment: Antibacterial activity against Escherichia coli at 20 ug/ml by agar plate diffusion technique; settings: read-out: IZ
Bacillus subtilis [12] = experiment: Antibacterial activity against Bacillus subtilis at 10 ug/ml by agar plate diffusion technique; settings: read-out: IZ
Rattus norvegicus [13] = experiment: Antiinflammatory activity in Wistar Albino rat assessed as inhibition of carrageenan-induced paw oedema at 20 mg/kg after 1 hr relative to control; in short: as §1
Rattus norvegicus [14] = experiment: Antiinflammatory activity in Wistar Albino rat assessed as inhibition of carrageenan-induced paw oedema at 20 mg/kg after 4 hrs relative to control; in short: as §1
Mus musculus [15] = experiment: Analgesic activity in Swiss mouse assessed as increase in reaction time at 20 mg/kg, po after 60 mins by Eddy's hot plate technique
In short: (§2)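 Swiss mice of either sex, 25–35 g, placed one at a time on a hot plate held at 55 °C. End point is paw licking or jumping, whichever comes first, with a 15 s cut-off to avoid paw injury. Reaction time is recorded and reported as percent increase in reaction time.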

Candida albicans [16] = experiment: Antifungal activity against Candida albicans at 10 ug/ml by paper disc method; settings: read-out: IZ
Bacillus subtilis [17] = experiment: Antibacterial activity against Bacillus subtilis at 30 ug/ml by agar plate diffusion technique; settings: read-out: IZ
Aspergillus niger [18] = experiment: Antifungal activity against Aspergillus niger at 10 ug/ml by paper disc method; settings: read-out: IZ
Bacillus subtilis [19] = experiment: Antibacterial activity against Bacillus subtilis at 20 ug/ml by agar plate diffusion technique; settings: read-out: IZ
Candida albicans [20] = experiment: Antifungal activity against Candida albicans at 30 ug/ml by paper disc method; settings: read-out: IZ
Mus musculus [21] = experiment: Analgesic activity in Swiss mouse assessed as increase in reaction time at 20 mg/kg, po after 90 mins by Eddy's hot plate technique; in short: as §2
Staphylococcus aureus [22] = experiment: Antibacterial activity against Staphylococcus aureus at 30 ug/ml by agar plate diffusion technique; settings: read-out: IZ
Staphylococcus aureus [23] = experiment: Antibacterial activity against Staphylococcus aureus at 10 ug/ml by agar plate diffusion technique; settings: read-out: IZ
Rattus norvegicus [24] = experiment: Antiinflammatory activity in Wistar Albino rat assessed as inhibition of carrageenan-induced paw oedema at 20 mg/kg after 2 hrs relative to control; in short: as §1
Mus musculus [25] = experiment: Analgesic activity in Swiss mouse assessed as increase in reaction time at 20 mg/kg, po after 30 mins by Eddy's hot plate technique; in short: as §2

| Structure (SMILES) | zone of inhibition at 10 µg/mL (Pseudomonas aeruginosa [1]) [mm] | zone of inhibition at 10 µg/mL (Escherichia coli [2]) [mm] | zone of inhibition at 20 µg/mL (Pseudomonas aeruginosa [3]) [mm] | zone of inhibition at 30 µg/mL (Pseudomonas aeruginosa [4]) [mm] | zone of inhibition at 20 µg/mL (Aspergillus niger [5]) [mm] | zone of inhibition at 30 µg/mL (Escherichia coli [6]) [mm] | zone of inhibition at 20 µg/mL (Staphylococcus aureus [7]) [mm] | inhibition in vivo at 20 mg/kg (Rattus norvegicus [8]) [%] | zone of inhibition at 20 µg/mL (Candida albicans [9]) [mm] | zone of inhibition at 30 µg/mL (Aspergillus niger [10]) [mm] | zone of inhibition at 20 µg/mL (Escherichia coli [11]) [mm] | zone of inhibition at 10 µg/mL (Bacillus subtilis [12]) [mm] | inhibition in vivo at 20 mg/kg (Rattus norvegicus [13]) [%] | inhibition in vivo at 20 mg/kg (Rattus norvegicus [14]) [%] | Activity (Mus musculus [15]) [%] | zone of inhibition at 10 µg/mL (Candida albicans [16]) [mm] | zone of inhibition at 30 µg/mL (Bacillus subtilis [17]) [mm] | zone of inhibition at 10 µg/mL (Aspergillus niger [18]) [mm] | zone of inhibition at 20 µg/mL (Bacillus subtilis [19]) [mm] | zone of inhibition at 30 µg/mL (Candida albicans [20]) [mm] | other results |
| --- | --- | --- | --- | --- | --- | --- | --- | --- | --- | --- | --- | --- | --- | --- | --- | --- | --- | --- | --- | --- | --- |
| COc1ccc(Cl)c(-c2nnc3sc(-c4ccnc(F)c4)nn23)c1 | 8.68 | 8.1 | 14.9 | 19.5 | 12.6 | 19.7 | 14.1 | 25.9 | 14.5 | 20.5 | 14.7 | 7.78 | 18.5 | 28.1 | 11.35 | 7.68 | 19.2 | 6.68 | 14.1 | 21.7 | Activity (Mus musculus [21]): 20.34%; zone of inhibition at 30 µg/mL (Staphylococcus aureus [22]): 19.2 mm; zone of inhibition at 10 µg/mL (Staphylococcus aureus [23]): 7.29 mm; inhibition in vivo at 20 mg/kg (Rattus norvegicus [24]): 24.6%; Activity (Mus musculus [25]): 4.12% |
| COc1ccc(Cc2nnc3sc(-c4ccnc(F)c4)nn23)cc1OC | 8.21 | 7.96 | 14.9 | 19.3 | 12.4 | 19.3 | 13.8 | 16.7 | 14.8 | 21 | 14.4 | 7.64 | 11.1 | 21.5 | 10.3 | 8.14 | 19.3 | 7.14 | 14.4 | 21.7 | Activity (Mus musculus [21]): 22.66%; zone of inhibition at 30 µg/mL (Staphylococcus aureus [22]): 19.2 mm; zone of inhibition at 10 µg/mL (Staphylococcus aureus [23]): 7.1 mm; inhibition in vivo at 20 mg/kg (Rattus norvegicus [24]): 14.3%; Activity (Mus musculus [25]): 2.83% |
| COc1ccc(Cl)c(-c2nnc3sc(Cc4c[nH]c5ccc(OC)cc45)nn23)c1 | 4.83 | 5.1 | 9.18 | 12.8 | 10.1 | 13.2 | 8.52 | 21.4 | 9.2 | 12.2 | 8.39 | 4.76 | 6.1 | 33.9 | 23.76 | 5.44 | 13.2 | 5.38 | 8.79 | 11.2 | Activity (Mus musculus [21]): 31.48%; zone of inhibition at 30 µg/mL (Staphylococcus aureus [22]): 13.7 mm; zone of inhibition at 10 µg/mL (Staphylococcus aureus [23]): 4.58 mm; inhibition in vivo at 20 mg/kg (Rattus norvegicus [24]): 14.4%; Activity (Mus musculus [25]): 13.69% |
| COc1ccc2[nH]cc(Cc3nn4c(Cc5ccc(OC)c(OC)c5)nnc4s3)c2c1 | 4.9 | 4.72 | 8.42 | 12.3 | 8.1 | 12.9 | 8.39 | 19.1 | 8.3 | 10.4 | 8.49 | 4.92 | 4.11 | 29.6 | 19.06 | 4.12 | 13.7 | 4.24 | 8.18 | 10 | Activity (Mus musculus [21]): 28.32%; zone of inhibition at 30 µg/mL (Staphylococcus aureus [22]): 13.6 mm; zone of inhibition at 10 µg/mL (Staphylococcus aureus [23]): 4.82 mm; inhibition in vivo at 20 mg/kg (Rattus norvegicus [24]): 11.6%; Activity (Mus musculus [25]): 11.92% |
| Cc1occc1-c1nnc2sc(-c3ccnc(Cl)c3)nn12 | 7.79 | 7.48 | 13.8 | 20.6 | 14.3 | 20.2 | 14.7 | 24.1 | 14 | 20.7 | 14.8 | 7.82 | 10.1 | 27.1 | 11.35 | 7.26 | 20.4 | 7.38 | 14.6 | 21.9 | Activity (Mus musculus [21]): 20.34%; zone of inhibition at 30 µg/mL (Staphylococcus aureus [22]): 19.2 mm; zone of inhibition at 10 µg/mL (Staphylococcus aureus [23]): 7.82 mm; inhibition in vivo at 20 mg/kg (Rattus norvegicus [24]): 15.3%; Activity (Mus musculus [25]): 6.04% |
| Cc1occc1-c1nnc2sc(-c3ccnc(F)c3)nn12 | 8.39 | 8.54 | 15.2 | 21.3 | 13 | 20.8 | 14.2 | 20.4 | 16.6 | 22.7 | 14.3 | 8.12 | 16.7 | 24.4 | 6.2 | 8.82 | 19.9 | 7.36 | 14.8 | 23.8 | Activity (Mus musculus [21]): 16.43%; zone of inhibition at 30 µg/mL (Staphylococcus aureus [22]): 20.2 mm; zone of inhibition at 10 µg/mL (Staphylococcus aureus [23]): 7.9 mm; inhibition in vivo at 20 mg/kg (Rattus norvegicus [24]): 18.2%; Activity (Mus musculus [25]): 4.13% |
